# Measurements published in ChEMBL document CHEMBL1134685, “Antitumor Agents. 211. Fluorinated 2-phenyl-4-quinolone derivatives as antimitotic antitumor agents” (J Med Chem, 2001).
# Columns and labels:
# OVCAR-3 = assay: Inhibition of in vitro tumor cell growth of OVCAR-3,ovarian cancer cell line; type: functional; details: Homo sapiens
# SF-295 = assay: Inhibition of in vitro tumor cell growth of SF-295, CNS tumor cell line; type: functional; details: Homo sapiens
# [1] = Inhibition of in vitro tumor cell growth of […], melanoma; type: functional; details: Homo sapiens
# HCT-116 = assay: Inhibition of in vitro tumor cell growth of HCT116, colon cancer cell line; type: functional; details: Homo sapiens
# SF-268 = assay: Inhibition of in vitro tumor cell growth of SF-268, CNS tumor cell line; type: functional; details: Homo sapiens
# K562 = assay: Inhibition of in vitro tumor cell growth of K-562, leukemia cell line; type: functional; details: Homo sapiens
# RXF 393 = assay: Inhibition of in vitro tumor cell growth of RXF-393, renal cancer cell line; type: functional; details: Homo sapiens
# NCI-H226 = assay: Inhibition of tumor cell growth of NCI-H226, non-small-cell lung cell line; type: functional; details: Homo sapiens
# Tubulin alpha chain [2] = molecular target: T1, Tubulin alpha chain (Sus scrofa, UniProt P02550); assay: (§1) Inhibition of tubulin polymerization. (ITP)
# T1 sequence (P02550 whole entry, looked up): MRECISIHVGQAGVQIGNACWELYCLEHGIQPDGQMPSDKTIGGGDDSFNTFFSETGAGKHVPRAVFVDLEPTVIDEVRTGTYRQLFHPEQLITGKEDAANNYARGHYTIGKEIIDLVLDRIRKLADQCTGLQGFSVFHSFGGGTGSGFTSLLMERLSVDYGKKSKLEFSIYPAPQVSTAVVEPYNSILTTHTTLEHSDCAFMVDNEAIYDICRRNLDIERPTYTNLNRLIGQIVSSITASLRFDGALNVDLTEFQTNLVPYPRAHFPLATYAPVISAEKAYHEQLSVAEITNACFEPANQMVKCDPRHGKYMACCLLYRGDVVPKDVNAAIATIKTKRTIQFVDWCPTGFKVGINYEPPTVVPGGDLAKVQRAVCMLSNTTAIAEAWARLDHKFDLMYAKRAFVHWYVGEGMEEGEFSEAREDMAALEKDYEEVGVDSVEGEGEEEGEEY
# Summary of the method: (§2)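 Tubulin polymerization inhibition, with reaction mixtures containing 10 μM tubulin. Result given as IC50.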
# Tubulin alpha chain [3] = molecular target: T1, Tubulin alpha chain; assay: Inhibition of tubulin polymerization (ITP); summary of the method: as §2
# [4] = molecular target: Tubulin alpha chain (Sus scrofa) (UniProt P02550); assay: as §1; summary of the method: as §2
# Sequence of Tubulin alpha chain (Sus scrofa) (P02550 whole entry, looked up): as above
SMILES,GI50 (OVCAR-3),GI50 (SF-295),GI50 [1],GI50 (HCT-116),GI50 (SF-268),GI50 (K562),GI50 (RXF 393),GI50 (NCI-H226),IC50 (Tubulin alpha chain [2]),IC50 (Tubulin alpha chain [3]),IC50 [4]
Fc1ccccc1-c1cc(S)c2cc3c(cc2n1)OCO3,21.4 µM,11.7 µM,4.07 µM,5.5 µM,20 µM,56.2 µM,29.5 µM,16.6 µM,–,–,–
CCOC(=O)CCCOc1cc(-c2ccccc2F)nc2cc3c(cc12)OCO3,–,–,57.5 µM,> 100 µM,> 100 µM,–,–,–,> 40 µM,–,–
Cn1c(-c2ccccc2)cc(=O)c2ccccc21,–,–,–,–,–,–,–,–,> 40 µM,–,–
O=c1cc(-c2ccccc2F)[nH]c2cc3c(cc12)OCO3,–,–,0.0209 µM,–,–,–,–,–,–,0.68 µM,–
O=C(O)CCCOc1cc(-c2ccccc2F)nc2cc3c(cc12)OCO3,–,–,–,–,–,–,–,–,12 µM,–,–
Oc1cc(-c2ccccc2)nc2ccccc12,–,–,–,–,–,–,–,–,–,7.3 µM,–
O=c1[nH]c(/C=C/c2ccccc2)nc2ccccc12,–,–,–,–,–,–,–,–,5 µM,–,–
O=C(O)COc1cc(-c2ccccc2F)nc2cc3c(cc12)OCO3,> 100 µM,> 100 µM,> 100 µM,> 100 µM,> 100 µM,> 100 µM,> 100 µM,> 100 µM,> 20 µM,–,–
CCOC(=O)COc1cc(-c2ccccc2F)nc2cc3c(cc12)OCO3,–,> 100 µM,72.4 µM,72.4 µM,> 100 µM,38 µM,> 100 µM,> 100 µM,> 40 µM,–,–
O=c1cc(-c2ccccc2F)[nH]c2ccc(N3CCCC3)cc12,–,–,< 0.01 µM,–,0.0389 µM,0.0324 µM,< 0.01 µM,–,–,–,0.46 µM
